In ChEMBL document CHEMBL3785072, “2,6-Di(arylamino)-3-fluoropyridine Derivatives as HIV Non-Nucleoside Reverse Transcriptase Inhibitors” (J Med Chem, 2016):

Tests used:
[1] = system: Human immunodeficiency virus 1; assay: Antiviral activity against R5-tropic HIV1 subtype B BaL infected in human TZM-bl cells assessed as viral inhibition pre-incubated for 30 mins prior to infection measured after 48 hrs by luciferase assay; format: functional, organism-based
In short: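 TZM-bl cells (10^4/well at 10^5 cells/mL, medium with 30 µg/mL DEAE dextran) pre-incubated with serial compound dilutions 30 min at 37 °C, 5% CO2. Then infected with 200 TCID50 HIV-1 BaL and incubated 48 h. Luciferase read-out expressed as % inhibition vs untreated controls. EC50 from non-linear regression. Triplicate wells, ≥3 independent experiments.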

[2] = Selectivity index, ratio of CC50 for human TZM-bl cells to EC50 for R5-tropic HIV1 subtype B BaL infected in human TZM-bl cells; format: toxicity, cell-based; conditions: for selectivity ratio: TZM-bl cells, read-out: Selectivity Index
[3] = system: Human immunodeficiency virus 1; assay: Antiviral activity against efavirenz resistant R5-tropic HIV1 subtype C VI829 expressing reverse transcriptase L100I-K103N mutant infected in human TZM-bl cells assessed as viral inhibition pre-incubated for 30 mins prior to infection measured after 48 hrs by luciferase assay; format: functional, organism-based; conditions: Human immunodeficiency virus 1, VI829, TZM-bl
In short: (§1)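 TZM-bl cells (10^4 per well, at 10^5 cells/mL in medium with 30μg/mL DEAE dextran) pre-incubated with serial compound dilutions, then infected with 200 TCID50 of resistant HIV-1; luciferase read after 48 h. Inhibition expressed as % of untreated controls; EC50 by non-linear regression. Triplicate wells, at least three independent experiments.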

[4] = system: Human immunodeficiency virus 1; assay: Antiviral activity against nevirapine resistant R5-tropic HIV1 subtype C VI829 expressing reverse transcriptase Y181C mutant infected in human TZM-bl cells assessed as viral inhibition pre-incubated for 30 mins prior to infection measured after 48 hrs by luciferase assay; format: functional, organism-based; conditions: Human immunodeficiency virus 1, VI829, TZM-bl; in short: as §1
[5] = system: Human immunodeficiency virus 1; assay: Antiviral activity against HIV1 NL4.3 expressing reverse transcriptase K103N-Y181C mutant infected in human TZM-bl cells assessed as viral inhibition pre-incubated for 30 mins prior to infection measured after 48 hrs by luciferase assay; format: functional, organism-based; conditions: Human immunodeficiency virus 1, NL4.3, TZM-bl; in short: as §1
[6] = system: Human immunodeficiency virus 1; assay: Antiviral activity against HIV1 NL4.3 expressing reverse transcriptase K103N mutant infected in human TZM-bl cells assessed as viral inhibition pre-incubated for 30 mins prior to infection measured after 48 hrs by luciferase assay; format: functional, organism-based; conditions: Human immunodeficiency virus 1, NL4.3, TZM-bl; in short: as §1
[7] = Human immunodeficiency virus 1, BaL, TZM-bl

Structure (SMILES) | EC50 [1, 7] [nM] | selectivity ratio [2] | EC50 [3] [nM] | EC50 [4] [nM] | EC50 [5] [nM] | EC50 [6] [nM] | EC50 ([1]; tzm-bl) [nM] | Selectivity Index ([2]; tzm-bl)
Cc1cc(C#N)cc(C)c1Nc1ncc(F)c(Nc2ccc(C#N)cc2)n1 | 2.8 | > 36000 |  |  |  |  |  | 
Cc1cc(/C=C/C#N)cc(C)c1Nc1ccc(F)c(Nc2ccc(/C=C/C#N)cc2)n1 | 4.6 | 19000 |  |  |  |  |  | 
COC(=O)c1ccc(Nc2nc(Nc3c(C)cc(/C=C/C#N)cc3C)ccc2F)cc1 | 23 | 2100 |  |  |  |  |  | 
Cc1cc(/C=C/C#N)cc(C)c1Nc1cccc(Nc2ccc(C#N)cc2)n1 (mixture of isomers) | 3.5 | 11000 | > 1000 | 91 |  |  |  | 
Cc1cc(C#N)cc(F)c1Nc1ccc(F)c(Nc2ccc(C#N)cc2)n1 | 8.8 | 4600 |  |  |  |  |  | 
Cc1cc(/C=C/C#N)cc(F)c1Nc1cccc(Nc2ccc(C#N)cc2)n1 (mixture of isomers) | 5.5 | 5500 | 1100 | 255 |  |  |  | 
Cc1cc(/C=C/C#N)cc(C)c1Nc1ncc(F)c(Nc2ccc(C#N)cc2)n1 (mixture of isomers) | 0.9 | > 42000 |  |  |  |  |  | 
Cc1cc(/C=C/C#N)ccc1Nc1ccc(F)c(Nc2ccc(C#N)cc2)c1 (mixture of isomers) | 58 | 89 |  |  |  |  |  | 
Cc1cc(/C=C/C#N)ccc1Nc1ccc(F)c(Nc2ccc(Cl)cc2)n1 | 63 | 380 |  |  |  |  |  | 
Cc1cc(C#N)cc(C)c1Nc1ccc(F)c(Nc2ccc(Cl)cc2)n1 | 15 | 2000 |  |  |  |  |  | 
Cc1cc(C)c(Nc2ccnc(Nc3ccc(C#N)cc3)n2)c(C)c1 [DAPIVIRINE] | 1.4 | 2000 | > 1000 | 11 | 92 | 2.8 |  | 
Cc1cc(/C=C/C#N)cc(C)c1Nc1ccc(F)c(Nc2ccc(C#N)cc2)n1 | 1.5 | 62500 | 540 | 8.1 | 554 | 7.8 | 1.6 | 37500
Cc1cc(C)c(Nc2ccc(F)c(Nc3ccc(C#N)cc3)n2)c(C)c1 | 8.3 | 2000 | > 10000 | 130 |  |  |  | 
N#C/C=C/c1cc(F)c(Nc2ccc(F)c(Nc3ccc(C#N)cc3)n2)c(F)c1 (mixture of isomers) | 3.3 | 4600 |  |  |  |  |  | 
Cc1cc(/C=C/C#N)cc(C)c1Nc1ccc(F)c(Nc2ccc(F)cc2)n1 (mixture of isomers) | 6.2 | 8100 |  |  |  |  |  | 
COC(=O)/C=C/c1cc(C)c(Nc2ccc(F)c(Nc3ccc(C#N)cc3)n2)c(C)c1 | 4.4 | 13000 |  |  |  |  |  | 

Structure (SMILES) | EC50 [1, 7] [nM] | selectivity ratio [2] | EC50 [3] [nM] | EC50 [4] [nM] | EC50 [5] [nM] | EC50 [6] [nM] | EC50 ([1]; tzm-bl) [nM] | Selectivity Index ([2]; tzm-bl)
Cc1cc(C#N)cc(C)c1Nc1cccc(Nc2ccc(C#N)cc2)n1 | 25 | 930 | 6600 | 1500 |  |  |  | 
COC(=O)/C=C/c1cc(C)c(Nc2ccc(F)c(Nc3ccc(F)cc3)n2)c(C)c1 | 84 | 610 |  |  |  |  |  | 
Cc1cc(C#N)cc(C)c1Nc1ccc(F)c(Nc2ccc(C#N)cc2)n1 | 4.7 | 7100 | > 10000 | 91 |  |  |  | 
Cc1cc(C)c(Nc2cccc(Nc3ccc(C#N)cc3)n2)c(C)c1 | 30 | 1400 |  |  |  |  |  | 
Cc1cc(/C=C/C#N)cc(C)c1Nc1ccnc(Nc2ccc(C#N)cc2)n1 [RILPIVIRINE] | 0.72 | 10700 | 3.6 | 2.5 | 3.1 | 0.7 |  | 
Cc1cc(C#N)cc(C)c1Nc1ccc(F)c(Nc2ccc(F)cc2)n1 | 51 | 830 |  |  |  |  |  | 
Cc1ccc(Oc2ccc(F)c(Nc3ccc(C#N)cc3)n2)cc1 | 260 | 390 |  |  |  |  |  | 
Cc1cc(/C=C/C#N)cc(C)c1Nc1ccc(F)c(Nc2ccc(C#N)cc2)c1 (mixture of isomers) | 4.5 | 7400 |  |  |  |  |  | 
Cc1cc(/C=C/C#N)cc(C)c1Nc1ccc(F)c(Nc2ccc(Cl)cc2)n1 (mixture of isomers) | 6.3 | 6600 |  |  |  |  |  | 
Cc1cc(/C=C/C#N)ccc1Nc1ccc(F)c(Nc2ccc(F)cc2)n1 | 400 | 210 |  |  |  |  |  | 
Cc1cc(/C=C/C#N)cc(F)c1Nc1ccc(F)c(Nc2ccc(C#N)cc2)n1 | 1 | > 100000 | 272 | 25 | > 1000 | 36 |  | 
Cc1cc(/C=C/C#N)ccc1Nc1ccc(F)c(Nc2ccc(C#N)cc2)n1 (mixture of isomers) | 11 | 24000 |  |  |  |  |  | 
N#C/C=C/c1ccc(Nc2ccc(F)c(Nc3ccc(C#N)cc3)n2)cc1 (mixture of isomers) | 480 | 14 |  |  |  |  |  | 
COC(=O)/C=C/c1cc(C)c(Nc2ccc(F)c(Nc3ccc(Cl)cc3)n2)c(C)c1 | 53 | 950 |  |  |  |  |  | 
Cc1cc(C)c(Oc2ccc(F)c(Nc3ccc(C#N)cc3)n2)c(C)c1 | 8.6 | 6400 |  |  |  |  |  | 
Cc1cc(/C=C/C#N)cc(F)c1Nc1ccc(F)c(Nc2ccc(C#N)cc2)c1 (mixture of isomers) | 11 | 6100 |  |  |  |  |  | 
